Data as given in ChEMBL document CHEMBL5674867, “The SUV39H1 inhibitor chaetocin induces differentiation and shows synergistic cytotoxicity with other epigenetic drugs in acute myeloid leukemia cells” (Blood Cancer J, 2015).
Calls of active or inactive are those of the source. The calls are words filed in the database; no cut-off is given here.

Tests used:
[1] = tested on: HL-60; experiment: Induction of myeloid differentiation in human HL-60 cells at 50 nM measured after 12 hrs by Liu's staining method; assay type: functional, cell-based
Procedure, shortened: (§1)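 Cells received single epigenetic inhibitors or combinations and were collected by cytospin. After Liu's staining (reagent A 1 min, reagent B 2.5 min), differentiated cells were counted under a light microscope. Mean ± s.e. of three independent experiments.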

[2] = tested on: KG-1a; experiment: Induction of myeloid differentiation in human KG-1a cells at 50 nM measured after 12 hrs by Liu's staining method; assay type: functional, cell-based; procedure, shortened: as §1
[3] = tested on: U-937; experiment: Induction of myeloid differentiation in human U-937 cells at 50 nM measured after 12 hrs by Liu's staining method; assay type: functional, cell-based; procedure, shortened: as §1
[4] = tested on: U-937; experiment: Cytotoxicity against human U-937 cells at 20 nM assessed as decrease in cell viability in combination with 0.5 uM SAHA measured after 24 hrs by MTT assay; assay type: functional
[5] = tested on: KG-1a; experiment: Cytotoxicity against human KG-1a cells at 20 nM assessed as decrease in cell viability in combination with 0.5 uM SAHA measured after 24 hrs by MTT assay; assay type: functional
[6] = tested on: HL-60; experiment: Cytotoxicity against human HL-60 cells at 20 nM assessed as decrease in cell viability in combination with 0.5 uM SAHA measured after 24 hrs by MTT assay; assay type: functional
[7] = tested on: KG-1a; experiment: Induction of myeloid differentiation in human KG-1a cells at 0.5 uM measured after 12 hrs by Liu's staining method; assay type: functional, cell-based
Procedure, shortened: (§2)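 Cells treated for 12 h, spun onto slides by cytospin, stained with Liu's reagent A for 1 min and then reagent B for 2.5 min. Morphology read by light microscopy. KG-1a was grown in IMDM with 15% FBS; HL-60 and U937 in RPMI with 10% FBS.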

[8] = tested on: U-937; experiment: Induction of myeloid differentiation in human U-937 cells at 0.5 uM measured after 12 hrs by Liu's staining method; assay type: functional, cell-based; procedure, shortened: as §2
[9] = tested on: HL-60; experiment: Induction of myeloid differentiation in human HL-60 cells at 0.5 uM measured after 12 hrs by Liu's staining method; assay type: functional, cell-based; procedure, shortened: as §2
[10] = tested on: KG-1a; experiment: Cytotoxicity against human KG-1a cells assessed as decrease in cell viability measured after 48 hrs by MTT assay; assay type: functional, cell-based
[11] = tested on: HL-60; experiment: Cytotoxicity against human HL-60 cells assessed as decrease in cell viability measured after 48 hrs by MTT assay; assay type: functional, cell-based; conditions: HL-60, 48 h
[12] = tested on: HL-60; experiment: Cytotoxicity against human HL-60 cells assessed as decrease in cell viability measured after 24 hrs by MTT assay; assay type: functional, cell-based; conditions: HL-60, 24 h
Procedure, shortened: (§3)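 MTT viability read 24 h after exposure over a low concentration range (0–25 μM for one inhibitor, 0–100 for the other as printed). IC50 was derived for each line. Culture: HL-60 and U937 in RPMI + 10% FBS, KG-1a in IMDM + 15% FBS.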

[13] = tested on: KG-1a; experiment: Cytotoxicity against human KG-1a cells assessed as decrease in cell viability measured after 24 hrs by MTT assay; assay type: functional, cell-based; procedure, shortened: as §3
[14] = tested on: KG-1a; experiment: Induction of myeloid differentiation in human KG-1a cells at 20 uM assessed as increase in CD11b mRNA expression measured after 48 hrs by RT-PCR assay; assay type: functional, cell-based
Procedure, shortened: (§4)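 Cells exposed for 48 h (KG-1a in IMDM/15% FBS; HL-60 and U937 in RPMI/10% FBS). Total RNA extracted, 1 µg reverse transcribed, CD11b quantified by SYBR green real-time PCR normalised to actin. Cycling was 30 cycles of 95 °C, 60 °C and 72 °C, 45 s each. Mean ± s.e. of three independent experiments, compared with untreated control.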

[15] = tested on: U-937; experiment: Induction of myeloid differentiation in human U-937 cells at 20 uM assessed as increase in CD11b mRNA expression measured after 48 hrs by RT-PCR assay; assay type: functional, cell-based; procedure, shortened: as §4
[16] = tested on: U-937; experiment: Cytotoxicity against human U-937 cells assessed as decrease in cell viability measured after 24 hrs by MTT assay; assay type: functional, cell-based; conditions: U-937, 24 h; procedure, shortened: as §3
[17] = tested on: U-937; experiment: Cytotoxicity against human U-937 cells assessed as decrease in cell viability measured after 48 hrs by MTT assay; assay type: functional, cell-based; conditions: U-937, 48 h
[18] = tested on: HL-60; experiment: Induction of myeloid differentiation in human HL-60 cells at 20 uM assessed as increase in CD11b mRNA expression measured after 48 hrs by RT-PCR assay; assay type: functional, cell-based; procedure, shortened: as §4

## Cc1sc2c(c1C)C(c1ccc(Cl)cc1)=N[C@@H](CC(=O)OC(C)(C)C)c1nnc(C)n1-2
[1]
  Activity: Active
[2]
  Activity: Active
[3]
  Activity: Active

## CN1C(=O)[C@@]23C[C@]4([C@]56C[C@@]78SS[C@@](CO)(C(=O)N7[C@H]5Nc5ccccc56)N(C)C8=O)c5ccccc5N[C@@H]4N2C(=O)[C@]1(CO)SS3.O=C(CCCCCCC(=O)Nc1ccccc1)NO
[4]
  Activity: 20%
[5]
  Activity: 40%
[6]
  Activity: 40%

## O=C(CCCCCCC(=O)Nc1ccccc1)NO
[7]
  Activity: Active
[8]
  Activity: Active
[9]
  Activity: Active

## COc1cc2c(NC3CCN(C(C)C)CC3)nc(C3CCCCC3)nc2cc1OCCCN1CCCC1
[10]
  IC50: 22.4 µM
[11]
  IC50: 23.8 µM
[12]
  IC50: 27.4 µM
[13]
  IC50: 26.5 µM
[14]
  Activity: inactive
[15]
  Activity: inactive
[16]
  IC50: 21.4 µM
[17]
  IC50: 19.7 µM
[18]
  Activity: inactive
